According to the M2OR odorant receptor database:
Numbering of substitutions follows the chain as printed.

Legend:
Conditions in all cases: stereoisomer not certain
[1] = target: T1, OR1F12P (Homo sapiens) (UniProt Q8NHA8)
T1 sequence (whole entry): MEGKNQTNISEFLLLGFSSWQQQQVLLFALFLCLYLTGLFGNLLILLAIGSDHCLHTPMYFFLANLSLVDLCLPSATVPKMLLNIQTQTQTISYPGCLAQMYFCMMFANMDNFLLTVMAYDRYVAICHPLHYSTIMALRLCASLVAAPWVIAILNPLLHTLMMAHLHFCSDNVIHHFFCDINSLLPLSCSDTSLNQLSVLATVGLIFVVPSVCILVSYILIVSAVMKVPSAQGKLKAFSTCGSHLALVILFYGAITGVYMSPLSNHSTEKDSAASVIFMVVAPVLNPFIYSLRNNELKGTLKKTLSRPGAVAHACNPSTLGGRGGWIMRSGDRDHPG
How it was run: (§1)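 Assay methods differ from source to source, frequently being transient luciferase assays in mammalian cell lines. For each receptor–molecule pair, the label responsive (active) applies when the original authors judged the measured signal statistically different from baseline, and non-responsive (inactive) applies otherwise.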

[2] = test system: T2, OR1F1
T2 sequence (whole entry): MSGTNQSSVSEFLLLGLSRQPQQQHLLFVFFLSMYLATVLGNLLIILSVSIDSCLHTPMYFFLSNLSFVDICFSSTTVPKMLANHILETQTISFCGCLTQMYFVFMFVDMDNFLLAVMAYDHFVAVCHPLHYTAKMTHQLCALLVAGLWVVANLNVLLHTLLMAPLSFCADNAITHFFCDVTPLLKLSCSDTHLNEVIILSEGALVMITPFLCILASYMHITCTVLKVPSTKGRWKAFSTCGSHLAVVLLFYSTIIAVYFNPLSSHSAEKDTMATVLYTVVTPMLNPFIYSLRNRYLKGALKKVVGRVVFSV
How it was run: as §1

[3] = target: T3, OR1G1 (Homo sapiens) (UniProt P47890)
T3 sequence (whole entry): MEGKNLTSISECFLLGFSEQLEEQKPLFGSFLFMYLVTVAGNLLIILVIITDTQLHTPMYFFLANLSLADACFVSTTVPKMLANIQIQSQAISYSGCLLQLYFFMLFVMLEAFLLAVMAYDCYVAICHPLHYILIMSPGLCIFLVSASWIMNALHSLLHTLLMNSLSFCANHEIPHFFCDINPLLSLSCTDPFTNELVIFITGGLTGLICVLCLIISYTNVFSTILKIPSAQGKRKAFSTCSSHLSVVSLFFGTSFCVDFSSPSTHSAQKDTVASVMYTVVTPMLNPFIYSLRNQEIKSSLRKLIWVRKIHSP
How it was run: as §1

[4] = target: T4, OR1I1 (Homo sapiens) (UniProt O60431)
T4 sequence (whole entry): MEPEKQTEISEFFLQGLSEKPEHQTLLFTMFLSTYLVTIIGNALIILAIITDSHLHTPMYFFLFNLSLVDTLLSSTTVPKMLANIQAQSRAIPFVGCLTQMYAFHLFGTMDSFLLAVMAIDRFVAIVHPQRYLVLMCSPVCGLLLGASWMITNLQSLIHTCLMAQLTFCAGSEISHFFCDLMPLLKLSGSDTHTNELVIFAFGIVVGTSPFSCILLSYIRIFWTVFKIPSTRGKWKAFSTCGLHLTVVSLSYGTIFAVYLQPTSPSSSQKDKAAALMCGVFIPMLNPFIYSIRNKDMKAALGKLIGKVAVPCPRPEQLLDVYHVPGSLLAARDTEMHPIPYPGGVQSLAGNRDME
How it was run: as §1

[5] = target: T5, OR1J1 (Homo sapiens) (UniProt Q8NGS3)
T5 sequence (whole entry): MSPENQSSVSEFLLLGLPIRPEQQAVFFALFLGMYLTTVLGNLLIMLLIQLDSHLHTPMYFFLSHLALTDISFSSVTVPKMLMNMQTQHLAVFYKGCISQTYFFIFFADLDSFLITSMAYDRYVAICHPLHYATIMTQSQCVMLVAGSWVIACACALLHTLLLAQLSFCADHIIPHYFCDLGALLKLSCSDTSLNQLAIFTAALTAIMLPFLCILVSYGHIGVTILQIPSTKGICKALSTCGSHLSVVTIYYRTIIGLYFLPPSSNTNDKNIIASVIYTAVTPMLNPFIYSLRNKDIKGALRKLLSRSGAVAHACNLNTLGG
How it was run: as §1

[6] = target: T6, OR1J2 (Homo sapiens) (UniProt Q8NGS2)
T6 sequence (whole entry): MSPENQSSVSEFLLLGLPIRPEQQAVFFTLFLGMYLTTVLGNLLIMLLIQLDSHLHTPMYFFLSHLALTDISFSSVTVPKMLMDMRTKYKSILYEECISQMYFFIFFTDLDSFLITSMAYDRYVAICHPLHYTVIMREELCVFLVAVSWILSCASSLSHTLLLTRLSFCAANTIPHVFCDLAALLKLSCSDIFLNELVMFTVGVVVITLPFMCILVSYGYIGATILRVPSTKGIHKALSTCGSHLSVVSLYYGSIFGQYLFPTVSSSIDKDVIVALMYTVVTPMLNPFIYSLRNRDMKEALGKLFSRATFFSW
How it was run: as §1

[7] = target: T7, OR1J4 (Homo sapiens) (UniProt Q8NGS1)
T7 sequence (whole entry): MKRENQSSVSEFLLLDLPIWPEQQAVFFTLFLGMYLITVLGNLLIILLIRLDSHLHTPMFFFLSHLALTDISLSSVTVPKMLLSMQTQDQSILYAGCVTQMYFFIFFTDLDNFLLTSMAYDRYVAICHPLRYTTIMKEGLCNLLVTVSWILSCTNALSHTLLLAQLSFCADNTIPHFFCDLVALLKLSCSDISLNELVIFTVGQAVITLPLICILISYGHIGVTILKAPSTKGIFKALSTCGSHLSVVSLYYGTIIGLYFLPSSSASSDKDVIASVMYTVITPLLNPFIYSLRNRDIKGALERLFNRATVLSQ
How it was run: as §1

[8] = target: T8, OR1K1 (Homo sapiens) (UniProt Q8NGR3)
T8 sequence (whole entry): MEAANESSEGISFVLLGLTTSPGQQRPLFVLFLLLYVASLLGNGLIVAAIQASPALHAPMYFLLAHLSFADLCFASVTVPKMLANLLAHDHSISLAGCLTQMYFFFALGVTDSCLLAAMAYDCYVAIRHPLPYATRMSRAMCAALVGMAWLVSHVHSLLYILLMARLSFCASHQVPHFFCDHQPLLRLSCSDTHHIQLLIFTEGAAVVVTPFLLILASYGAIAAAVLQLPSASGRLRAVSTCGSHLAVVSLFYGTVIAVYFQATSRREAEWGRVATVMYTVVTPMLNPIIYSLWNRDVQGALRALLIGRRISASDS
How it was run: as §1

[9] = test system: T9, OR1L1
T9 sequence (whole entry): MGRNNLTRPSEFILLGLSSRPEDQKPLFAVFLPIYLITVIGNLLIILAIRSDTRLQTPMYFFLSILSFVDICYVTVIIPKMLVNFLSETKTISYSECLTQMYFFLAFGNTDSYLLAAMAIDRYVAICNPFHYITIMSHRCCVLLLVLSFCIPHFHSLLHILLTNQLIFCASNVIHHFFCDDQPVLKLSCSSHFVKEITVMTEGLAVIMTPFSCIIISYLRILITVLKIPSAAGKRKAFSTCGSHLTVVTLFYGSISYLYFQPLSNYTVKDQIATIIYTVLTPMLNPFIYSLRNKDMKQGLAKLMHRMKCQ
How it was run: as §1

[10] = target: T10, OR1L3 (Homo sapiens) (UniProt Q8NH93)
T10 sequence (whole entry): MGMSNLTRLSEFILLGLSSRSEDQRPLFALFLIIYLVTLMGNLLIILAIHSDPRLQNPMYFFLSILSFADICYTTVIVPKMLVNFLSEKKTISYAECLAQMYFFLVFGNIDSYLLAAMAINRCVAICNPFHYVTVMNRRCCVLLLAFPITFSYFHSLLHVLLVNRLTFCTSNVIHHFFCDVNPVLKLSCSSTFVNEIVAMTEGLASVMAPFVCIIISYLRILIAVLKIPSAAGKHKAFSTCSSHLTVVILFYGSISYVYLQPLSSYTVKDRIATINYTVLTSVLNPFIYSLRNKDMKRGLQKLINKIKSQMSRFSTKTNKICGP
How it was run: as §1

[11] = target: T11, OR1L4 (Homo sapiens) (UniProt Q8NGR5)
T11 sequence (whole entry): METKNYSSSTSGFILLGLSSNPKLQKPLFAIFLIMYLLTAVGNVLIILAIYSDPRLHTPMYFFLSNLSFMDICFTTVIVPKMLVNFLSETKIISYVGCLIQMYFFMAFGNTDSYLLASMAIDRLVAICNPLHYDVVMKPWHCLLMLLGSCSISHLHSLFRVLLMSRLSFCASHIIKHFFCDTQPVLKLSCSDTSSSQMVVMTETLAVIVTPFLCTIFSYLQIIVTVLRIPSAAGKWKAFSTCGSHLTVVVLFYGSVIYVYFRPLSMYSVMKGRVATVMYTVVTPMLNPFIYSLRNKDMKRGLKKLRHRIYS
How it was run: as §1

[12] = test system: T12, OR1L4
T12 sequence (whole entry): T11 sequence (whole entry) with G234R
How it was run: as §1

[13] = test system: T13, OR1L6
T13 sequence (whole entry): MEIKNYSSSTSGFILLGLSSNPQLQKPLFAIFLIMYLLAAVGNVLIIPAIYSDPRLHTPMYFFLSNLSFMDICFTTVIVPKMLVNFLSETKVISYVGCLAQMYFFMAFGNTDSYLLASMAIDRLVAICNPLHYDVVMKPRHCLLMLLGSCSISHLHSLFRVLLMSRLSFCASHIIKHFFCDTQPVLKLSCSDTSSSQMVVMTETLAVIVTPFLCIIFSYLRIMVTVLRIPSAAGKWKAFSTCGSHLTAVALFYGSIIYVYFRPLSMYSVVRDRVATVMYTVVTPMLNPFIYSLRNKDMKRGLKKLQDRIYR
How it was run: as §1

[14] = target: T14, OR1L8 (Homo sapiens) (UniProt Q8NGR8)
T14 sequence (whole entry): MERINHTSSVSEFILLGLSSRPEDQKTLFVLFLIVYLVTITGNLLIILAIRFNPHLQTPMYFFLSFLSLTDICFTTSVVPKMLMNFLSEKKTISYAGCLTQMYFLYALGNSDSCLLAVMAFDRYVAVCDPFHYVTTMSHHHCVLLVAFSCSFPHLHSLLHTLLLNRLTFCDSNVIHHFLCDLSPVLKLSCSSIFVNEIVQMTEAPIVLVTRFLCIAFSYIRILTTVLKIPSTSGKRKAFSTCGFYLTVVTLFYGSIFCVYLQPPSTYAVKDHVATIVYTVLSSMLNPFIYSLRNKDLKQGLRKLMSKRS
How it was run: as §1

[15] = test system: T15, OR1L8 T27P R211P
T15 sequence (whole entry): T14 sequence (whole entry) with T27P, R211P
How it was run: as §1

[16] = target: T16, OR1M1 (Homo sapiens) (UniProt Q8NGA1)
T16 sequence (whole entry): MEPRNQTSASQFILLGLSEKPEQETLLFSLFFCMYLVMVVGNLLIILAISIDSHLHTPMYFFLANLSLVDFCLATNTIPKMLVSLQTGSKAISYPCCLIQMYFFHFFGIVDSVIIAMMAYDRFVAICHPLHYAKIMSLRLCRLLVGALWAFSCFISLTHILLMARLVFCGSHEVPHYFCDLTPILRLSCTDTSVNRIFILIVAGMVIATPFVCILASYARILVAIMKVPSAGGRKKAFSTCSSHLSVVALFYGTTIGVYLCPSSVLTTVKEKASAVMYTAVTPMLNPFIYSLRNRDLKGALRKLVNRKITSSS
How it was run: as §1

[17] = target: T17, OR1N1 (Homo sapiens) (UniProt Q8NGS0)
T17 sequence (whole entry): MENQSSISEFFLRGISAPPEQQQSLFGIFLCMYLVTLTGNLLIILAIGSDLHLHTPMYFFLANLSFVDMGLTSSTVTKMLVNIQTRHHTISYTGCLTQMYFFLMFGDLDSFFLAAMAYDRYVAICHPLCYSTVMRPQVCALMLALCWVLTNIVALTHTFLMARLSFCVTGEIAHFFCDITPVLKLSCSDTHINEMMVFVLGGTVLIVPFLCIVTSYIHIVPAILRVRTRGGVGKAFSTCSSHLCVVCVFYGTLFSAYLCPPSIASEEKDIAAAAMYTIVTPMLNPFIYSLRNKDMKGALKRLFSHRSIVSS
How it was run: as §1

[18] = test system: T18, OR1N2 W37R
T18 sequence (whole entry): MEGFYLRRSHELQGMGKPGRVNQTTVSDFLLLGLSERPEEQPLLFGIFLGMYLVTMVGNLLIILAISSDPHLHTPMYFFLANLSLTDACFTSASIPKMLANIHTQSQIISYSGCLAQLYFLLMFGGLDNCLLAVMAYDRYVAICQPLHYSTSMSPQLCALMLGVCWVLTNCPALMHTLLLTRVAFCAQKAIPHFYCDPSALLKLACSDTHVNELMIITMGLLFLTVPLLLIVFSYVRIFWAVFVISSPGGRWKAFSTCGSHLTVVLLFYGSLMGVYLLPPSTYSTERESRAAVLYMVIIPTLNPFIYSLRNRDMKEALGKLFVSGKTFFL
How it was run: as §1

Measured: odorant receptor agonist call

Cc1cnc(C)c(C)n1
inactive: [1] | [2] | [3] | [4] | [5] | [6] | [7] | [8] | [9] | [10] | [11] | [12] | [13] | [14] | [15] | [16] | [17] | [18]

CC1=NC(C)C(C)S1 (stereo unspecified)
inactive: [1] | [2] | [3] | [4] | [5] | [6] | [7] | [8] | [9] | [10] | [11] | [12] | [13] | [14] | [15] | [16] | [17] | [18]
